According to ChEMBL document CHEMBL1275401, “2'-Deoxy-2'-spirocyclopropylcytidine revisited: a new and selective inhibitor of the hepatitis C virus NS5B polymerase” (J Med Chem, 2010):

Tests used:
[1] = Cmax in Beagle dog at 15 mg/kg, po; type: ADME, organism-based, Canis lupus familiaris; set-up: dose 15 mg/kg, route oral; conditions: in vivo
Procedure, shortened: (§1)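 Single oral dose given as a solution in 20% hydroxypropyl-β-cyclodextrin to Beagle dogs, three per dose. Blood was taken on EDTA at 0.5, 1, 2, 4, 6, 8, 24 and 48 h, kept on ice away from light, and centrifuged at 4 °C within 1 h; plasma was stored at −20 °C. Analyte was protein-precipitated with acetonitrile and measured by LC-MS (LOQ ≥5.00 ng/mL). Noncompartmental parameters.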

[2] = AUC (0 to 24 hrs) in Beagle dog at 15 mg/kg, po; type: ADME, organism-based, Canis lupus familiaris; set-up: time < 24 hr, dose 15 mg/kg, route oral; conditions: plasma; procedure, shortened: as §1
[3] = Cmax in Beagle dog at 75 mg/kg, po; type: ADME, organism-based, Canis lupus familiaris; set-up: dose 75 mg/kg, route oral; conditions: in vivo; procedure, shortened: as §1
[4] = Cmax in Sprague-Dawley rat at 90 mg/kg, po; type: ADME, organism-based; set-up: dose 90 mg/kg, route oral; conditions: in vivo
Procedure, shortened: (§2)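 Male Sprague-Dawley rats, three per dose, received a single oral solution in 20% hydroxypropyl-β-cyclodextrin. EDTA blood was collected at 0.5, 1, 2, 4, 7 and 24 h, kept on ice protected from light, and spun at 4 °C within 1 h; plasma was stored at −20 °C. Parent nucleoside was quantified by LC-MS after acetonitrile precipitation (standard curve 5-2000 ng/mL). Noncompartmental analysis.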

[5] = AUC (0 to 7 hrs) in Sprague-Dawley rat at 15 mg/kg, po; type: ADME, organism-based; set-up: time < 7 hr, dose 15 mg/kg, route oral; conditions: plasma; procedure, shortened: as §2
[6] = AUC (0 to 24 hrs) in Beagle dog at 75 mg/kg, po; type: ADME, organism-based, Canis lupus familiaris; set-up: time < 24 hr, dose 75 mg/kg, route oral; conditions: plasma; procedure, shortened: as §1
[7] = Tmax in Beagle dog at 15 mg/kg, po; type: ADME, organism-based, Canis lupus familiaris; set-up: dose 15 mg/kg, route oral; conditions: in vivo; procedure, shortened: as §1
[8] = AUC (0 to 24 hrs) in Sprague-Dawley rat at 90 mg/kg, po; type: ADME, organism-based; set-up: time < 24 hr, dose 90 mg/kg, route oral; conditions: plasma; procedure, shortened: as §2
[9] = Tmax in Sprague-Dawley rat at 15 mg/kg, po; type: ADME, organism-based; set-up: dose 15 mg/kg, route oral; conditions: in vivo; procedure, shortened: as §2
[10] = Cmax in Sprague-Dawley rat at 15 mg/kg, po; type: ADME, organism-based; set-up: dose 15 mg/kg, route oral; conditions: in vivo; procedure, shortened: as §2
[11] = Cytotoxicity against human HuH7 cells expressing CMV-Luc after 3 days by luciferase assay; type: cell-based, Huh-7
Procedure, shortened: (§3)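 Huh7 cells stably carrying luciferase under the CMV constitutive promoter, or MT4 cells with luciferase under the HIV LTR promoter, were cultured with or without compound dilutions for 3 days at 37 °C in humidified 5% CO₂. Luciferase activity served as the measure of proliferation, giving the CC₅₀ as 50% inhibition of growth. Values are averages of at least four repeats.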

[12] = Tmax in Beagle dog at 75 mg/kg, po; type: ADME, organism-based, Canis lupus familiaris; set-up: dose 75 mg/kg, route oral; conditions: in vivo; procedure, shortened: as §1
[13] = system: Hepatitis C virus; assay: Antiviral activity against Hepatitis C virus subtype 1b with adaptive mutations of E1202G, T1280I, K1846T […] infected in human HuH7 cells assessed as inhibition of viral replication after 3 days by luciferase assay; type: functional, organism-based, Hepacivirus hominis; conditions: genotype 1b, Huh-7, 72 h
Procedure, shortened: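 Huh7-Rep cells carrying the genotype 1b subgenomic luciferase reporter replicon (clone ET; adaptive mutations E1202G, T1280I, K1846T). 2500 cells per well were exposed to a nine-point 1/4 serial dilution of compound. Replication was read out as luciferase activity, and EC50 was derived from it. Values are averages of at least four repeats.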

[14] = Tmax in Sprague-Dawley rat at 90 mg/kg, po; type: ADME, organism-based; set-up: dose 90 mg/kg, route oral; conditions: in vivo; procedure, shortened: as §2
[15] = Cytotoxicity against human MT4 cells expressing LTR-Luc after 3 days by luciferase assay; type: cell-based; procedure, shortened: as §3
[16] = AUC (0 to 7 hrs) in Sprague-Dawley rat at 10 mg/kg, po; type: ADME, organism-based; set-up: time < 7 hr, dose 10 mg/kg, route oral; conditions: plasma; procedure, shortened: as §2
[17] = Cmax in Sprague-Dawley rat at 10 mg/kg, po; type: ADME, organism-based; set-up: dose 10 mg/kg, route oral; conditions: in vivo; procedure, shortened: as §2
[18] = Tmax in Sprague-Dawley rat at 10 mg/kg, po; type: ADME, organism-based; set-up: dose 10 mg/kg, route oral; conditions: in vivo; procedure, shortened: as §2
[19] = AUC (0 to 7 hrs) in Sprague-Dawley rat at 60 mg/kg, po; type: ADME, organism-based; set-up: time < 7 hr, dose 60 mg/kg, route oral; conditions: plasma; procedure, shortened: as §2
[20] = Tmax in Sprague-Dawley rat at 60 mg/kg, po; type: ADME, organism-based; set-up: dose 60 mg/kg, route oral; conditions: in vivo; procedure, shortened: as §2
[21] = Cmax in Sprague-Dawley rat at 60 mg/kg, po; type: ADME, organism-based; set-up: dose 60 mg/kg, route oral; conditions: in vivo; procedure, shortened: as §2

SMILES	CC50 at 72 h [11]	EC50 [13]	CC50 at 72 h [15]	AUC(0-t) at 7 h [16]	Cmax [17]	Tmax [18]	other results
CC(C)C(=O)OC[C@H]1O[C@@H](n2ccc(N)nc2=O)C2(CC2)[C@@H]1OC(=O)C(C)C	> 98.4 µM	20.3 µM	> 98.4 µM	–	–	–	Cmax [1]: 6300 ng/mL; AUC(0-t) at 24 h [2]: 37000 ng·h/mL; Cmax [3]: 42800 ng/mL; Cmax [4]: 11400 ng/mL; AUC(0-t) at 7 h [5]: 7220 ng·h/mL; AUC(0-t) at 24 h [6]: 204 µg·h/mL; Tmax [7]: 1.5 h; AUC(0-t) at 24 h [8]: 40000 ng·h/mL; Tmax [9]: 48 min; Cmax [10]: 2390 ng/mL; Tmax [12]: 1.3 h; Tmax [14]: 42 min
C[C@@]1(F)[C@H](O)[C@@H](CO)O[C@H]1n1ccc(N)nc1=O	> 98.4 µM	1.9 µM	> 98.4 µM	–	–	–	–
[N-]=[N+]=N[C@]1(CO)O[C@@H](n2ccc(N)nc2=O)[C@H](O)[C@@H]1O [4'-AZIDOCYTIDINE]	> 98.4 µM	4.3 µM	> 98.4 µM	–	–	–	–
C[C@@]1(O)[C@H](O)[C@@H](CO)O[C@H]1n1ccc(N)nc1=O	> 98.4 µM	4.6 µM	> 98.4 µM	–	–	–	–
CC(C)C(=O)O[C@@H]1[C@@H](CO)O[C@@H](n2ccc(N)nc2=O)C12CC2	> 98.4 µM	42.8 µM	> 98.4 µM	2620 ng·h/mL	184 ng/mL	42 min	–
Nc1ccn([C@@H]2O[C@H](CO)[C@@H](O)C23CC3)c(=O)n1	> 98.4 µM	7.3 µM	> 98.4 µM	248 ng·h/mL	85 ng/mL	60 min	AUC(0-t) at 7 h [19]: 1640 ng·h/mL; Tmax [20]: 1.3 h; Cmax [21]: 527 ng/mL
